High-throughput results as filed in PubChem BioAssay.
Neddyl block – inhibitors of cullin neddylation, primary screen, biochemical, TR-FRET, uHTS, NAE and Ubc12; actives 0.58% (n = 360,000); inhibition, % at 25 µM; AID 651699, 2012; in the data active means inhibition above about 36%
proCasp7 act – procaspase-7 activators, primary screen, counter-screen for procaspase-3 activator project, biochemical, absorbance, HTS, human; Caspase-7 (Homo sapiens), P55210; activation, % at 8.5 µM; actives 0.093% (n = 330,000); AID 463210, 2010; recombinant procaspase-7, Ac-DEVD-pNA absorbance 405 nm; D23A/D198A/D206A triple mutant, cannot self-cleave; scale: DMSO 0, 5 µM enzyme 100;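 active means percent activation above the screen-wide mean plus 3 SD, cut at about 25% in these data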
Target sequence (P55210 whole entry D23A/D198A/D206A): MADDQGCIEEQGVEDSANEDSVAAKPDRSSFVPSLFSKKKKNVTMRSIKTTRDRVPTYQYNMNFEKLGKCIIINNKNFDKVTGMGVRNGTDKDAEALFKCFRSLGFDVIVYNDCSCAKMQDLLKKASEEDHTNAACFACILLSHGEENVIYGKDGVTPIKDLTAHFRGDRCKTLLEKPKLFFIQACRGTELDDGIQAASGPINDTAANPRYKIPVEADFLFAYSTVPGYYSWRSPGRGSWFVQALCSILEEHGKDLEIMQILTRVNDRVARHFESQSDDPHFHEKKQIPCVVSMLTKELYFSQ
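Assay system – Uncleavable procaspase-7 mutant enzyme · Quantity – 2 µM procaspase-7 mutant as dispensed · Times – 1 h preincubation, 2 h reaction · Dosing – single nominal 8.5 µM compound dose, 0.8% DMSO final · Buffer or medium – Zinc-free 50 mM HEPES buffer, pH 7.4, with NaCl and Triton X-100 · Detection – Epi-absorbance of released pNA at 405 nm, two timepoints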
procasp3 activ – activators of human procaspase-3 D3A mutant, primary screen, biochemical, absorbance, PC-3 D3A mutant, single concentration; actives 0.11% (n = 330,000); Caspase-3 (Homo sapiens), P42574; activation, % at 8.5 µM; recombinant procaspase-3 D3A, Ac-DEVD-pNA absorbance 405 nm;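 active means activation above the mean of all tested compounds plus 3 SD, cut at about 21% in these data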;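 further: 0% = DMSO alone and 100% = DMSO wells spiked with extra 5 µM PC-3 D3A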
Target sequence (P42574 whole entry D9A/D28A/D175A): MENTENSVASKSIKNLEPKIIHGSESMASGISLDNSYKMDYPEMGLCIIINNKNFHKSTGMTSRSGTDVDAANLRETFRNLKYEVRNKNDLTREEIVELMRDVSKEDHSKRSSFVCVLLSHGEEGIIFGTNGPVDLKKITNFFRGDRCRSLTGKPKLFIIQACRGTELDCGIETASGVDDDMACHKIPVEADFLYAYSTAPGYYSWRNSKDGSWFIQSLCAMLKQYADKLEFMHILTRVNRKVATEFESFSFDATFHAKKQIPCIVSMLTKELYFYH
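Assay system – Procaspase-3 D3A mutant, all three cleavage aspartates alanine · Controls – DMSO-only low control, 5 µM PC-3 D3A high control · Schedule – 1 h compound preincubation, 2 h substrate hydrolysis at 25 °C · Signal – 405 nm absorbance of p-nitroaniline, reads at 0 and 120 min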
HIF activator – HIF pathway transcriptional activators, primary screen, cell-based, U2OS HRE-luciferase, luminescence; activation, % at 7.5 µM (by protocol); actives 0.32% (n = 300,000); U2OS HRE-luciferase reporter; normalized: DMSO 0%, desferrioxamine 100%; AID 1910, 2009;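 active means mean activation of at least 10% of the iron chelator positive control signal, with at least half of replicates also reaching 10%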
GAA850 FXN act – FXN promoter activators, primary screen, cell-based, luciferase luminescence, HEK293 lucGAA850; AID 540364, 2011; actives 0.56% (n = 360,000); activation, % at 6 µM; HEK293 lucGAA850 FXN promoter luciferase reporter, 24 h; percent of 10 µM SAHA response;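 active means activation above the average of all compounds screened plus 3 SD, cutoff fixed separately per campaign, cut at about 7.5% in these data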;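 further: 0% = DMSO wells and 100% = 10 µM SAHA wells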
Calb FLC – C. albicans growth inhibition with fluconazole, primary screen, CaCi-2 strain, Alamar Blue fluorescence. C. albicans CaCi-2 + fluconazole, 48 h. growth inhibition, % (test concentration not listed). actives 0.57% (n = 300,000). AID 1979, 2009;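 active means growth inhibition above about 58% in most replicates, limit read from the data, passing the limit was not always enough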;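 further: all wells also contain fluconazole at 8 µg/ml as a sub-toxic cotreatment; 0% = median of DMSO wells and 100% = median of geldanamycin control wells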
proCasp7 act trip – procaspase-7 activators, counter-screen for procaspase-3 activator project, biochemical, absorbance, triplicate, human; shares compounds with procasp3 activ; 210 tested, under 10 active; AID 488941, 2010; activation, % at 8.5 µM; recombinant procaspase-7, Ac-DEVD-pNA absorbance; asp23/198/206-to-Ala mutant, cannot self-cleave;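 active means mean activation above a set limit taken from an earlier procaspase-7 screen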;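 further: 0% = DMSO wells and 100% = DMSO plus 5 µM procaspase-7 enzyme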
proCasp3 confirm – activators of human procaspase-3 D3A mutant, confirmation, biochemical, absorbance, PC-3 D3A mutant, triplicate. shares compounds with procasp3 activ. recombinant PC-3 D3A, Ac-DEVD-pNA absorbance 405 nm; 100% is higher-enzyme control. activation, % at 8.5 µM. actives 10% (n = 210);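 active means mean activation above a set limit carried over from the earlier primary screen, cut at about 22% in these data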
PC3 D3A act – procaspase-3 activators, counter-screen for dual procaspase-3/7 activator project, biochemical, absorbance, PC-3 D3A mutant, human. recombinant PC-3 D3A, Ac-DEVD-pNA absorbance 405 nm; aspartates 9, 28, 175 changed to alanine; 100% = enzyme control. activation, % at 8.5 µM. 290 tested, under 10 active. AID 493114, 2011. shares compounds with proCasp7 act;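 active means mean percent activation across triplicates above a set limit taken from the earlier primary procaspase-3 screen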;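 further: 0% = DMSO wells and 100% = DMSO wells with 5 µM added PC-3 D3A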
PC7 dual conf – activation of procaspase-7 enzyme – biochemical, absorbance, human, dual procaspase-3/-7 activator project, confirmation | 290 tested, under 10 active | shares compounds with proCasp7 act | recombinant procaspase-7, Ac-DEVD-pNA absorbance 405 nm; D23A/D198A/D206A mutant that cannot self-cleave | activation, % at 8.5 µM;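 active means mean activation above a set limit carried over from the earlier primary screen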;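 further: 0% = DMSO only and 100% = DMSO with added 5 µM PC-7 enzyme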
GAA30 FXN cntr – GAA30 FXN promoter activators, confirmation, counter-screen for GAA850 frataxin promoter activator project, cell-based, luminescence, HEK293, lucGAA30, triplicate; shares compounds with GAA850 FXN act; HEK293 lucGAA30 FXN promoter luciferase, 24 h; DMSO = 0%, 5 µM ipriflavone = 100%; activation, % at 6 µM; actives 66% (n = 1,900); AID 588350, 2011;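 active means mean activation above the mean of solvent-only control wells plus 3 SD, cut at about 22% in these data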;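 further: counterscreen of GAA850 promoter hits where activity marks nonselective or luminescence artifacts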
FXN GAA850 conf – FXN GAA850 promoter activators in reporter cells, confirmation, cell-based, luminescence, HEK293 lucGAA850, triplicate | actives 86% (n = 1,900) | shares compounds with GAA850 FXN act | activation, % at 6 µM | HEK293 lucGAA850 FXN promoter luciferase reporter, 24 h; 100% = activation by SAHA;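 active means mean activation above a set limit taken from the primary screen, cut at about 8% in these data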;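 further: 0% = DMSO wells and 100% = 10 µM SAHA wells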
* = called active by the depositor; / = no result shown. Sampled rows, rich in hits. Any-hit rate of the full collection: about 1.9%.

SMILES	Neddyl block	proCasp7 act	procasp3 activ	HIF activator	GAA850 FXN act	Calb FLC	proCasp7 act trip	proCasp3 confirm	PC3 D3A act	PC7 dual conf	others
Cc1ccc(OCC(=O)NC2CCS(=O)(=O)C2)c([N+](=O)[O-])n1 (stereo not drawn)	-2.8	-3.6	21.4*	-0.2	1.2	-1.9	4.0	4.5	/	/
CCOC(=O)N1CCC(c2cc(=O)n3[nH]cc(C(=O)OC)c3n2)CC1	8.4	-4.6	8.1	0.0	0.9	8.8	/	/	/	/
CCN1C(=O)c2cccc3c(S(=O)(=O)N(C(C)=O)c4ccc(OC(C)=O)cc4)ccc1c23	63.4*	-0.3	23.7*	/	1.9	/	-21.8	-11.9	/	/
CC1(C)Cc2c(c(N3CCCC3)nc3sc(C(=O)Nc4ccccc4)c(N)c23)CO1	-107.5	3.1	22.9*	2.4	1.8	4.1	39.3*	67.7*	/	/
CCNC(=S)NNC(=O)C(c1ccccc1)c1ccccc1	-8.5	-16.4	4.8	0.4	-2.0	0.5	/	/	/	/
CCc1nc2c(OCc3ccc(Cl)cc3Cl)cccn2c1N(C=O)Cc1ccc(OC)cc1	4.0	/	/	/	-1.8	/	/	/	/	/
CCOC(=O)/C(=N\Nc1ncnc2ccccc12)c1ccc(C)cc1	-39.5	1.9	-9.6	0.7	-0.9	0.6	/	/	/	/
c1ccc(Cn2c(-c3ccco3)nc3nc4ccccc4nc32)cc1	/	45.5*	12.5	3.1	6.3	7.1	/	/	-30.9	-35.7
c1ccc(N2CC3CCc4ccccc4C3=N2)cc1 (stereo not drawn)	/	72.4*	39.3*	2.1	2.8	-19.1	/	/	-29.8	-35.1
O=c1cnc2ccccc2n1Cc1ccccc1C(F)(F)F	-2.1	5.0	2.9	-1.6	-0.5	1.0	/	/	/	/
O=C(c1cccs1)c1ccc(-c2cccs2)s1	/	37.0*	27.2*	-0.7	2.1	2.1	/	/	-30.1	-34.7
C=CCOC(=O)C1=C(C)NC(SCC)=C(C#N)C1c1ccc(Cl)cc1 (stereo not drawn)	/	25.6*	17.5	-0.5	-6.6	2.6	/	/	5.1	6.2
O=C(c1cc2c(s1)-c1ccccc1OC2)N1CCc2ccccc2C1	/	27.3*	11.7	1.5	1.3	-3.7	/	/	3.1	1.8
CCCCS(=O)(=O)N1CCCC(C(=O)Oc2ccc(Cl)cc2)C1 (stereo not drawn)	-8.0	0.7	0.6	-0.9	0.1	-4.9	/	/	/	/
C=CCn1c2ccccc2c(=O)c2cc(C#CC3(O)CCCCC3)ccc21	/	-21.9	149.7*	4.8	11.2*	1.8	-20.8	-14.1	/	/	GAA30 FXN cntr=104.2*;FXN GAA850 conf=55.0*
COc1cccc(CC(NC(C)=O)C(=O)NC2CCN(c3nc(C)cc(C)c3C#N)CC2)c1 (stereo not drawn)	29.6	-0.9	1.7	0.0	-1.3	7.6	/	/	/	/
CC(Nc1nc(-c2cccnc2)nc2ccccc12)c1ccc(F)cc1 (stereo not drawn)	5.3	1.7	-8.9	0.2	-0.5	-3.2	/	/	/	/
Cc1c(Cc2ccccc2)c(=O)oc2cc(O)ccc12	/	27.3*	25.2*	-0.2	2.2	1.3	/	/	-31.0	-36.0
C/C(Nc1ccc(Cl)cc1)=C1/CCOC1=O	10.6	/	/	/	1.5	/	/	/	/	/
Cc1ccc(-c2cc(C(F)(F)F)c(C#N)c(SCCC#N)n2)o1	32.9	12.1	22.2*	-0.6	2.6	1.5	41.0*	52.1*	/	/
CCCc1ccc(OCc2ccc(C(=O)N3CCSCC3)o2)cc1	7.3	-1.2	21.9*	4.7	7.6*	8.7	4.7	4.0	/	/	GAA30 FXN cntr=100.4*;FXN GAA850 conf=38.1*
COc1ccc(C2CC(c3ccccc3)=NN2c2ccc(S(N)(=O)=O)cc2)cc1 (stereo not drawn)	/	50.8*	27.9*	0.1	-0.1	53.1	/	/	-28.4	-35.3
CC1CC(C)(C)CC2(C1)NC(=O)N(CC(=O)Nc1ccc3[nH]c(=O)[nH]c3c1)C2=O (stereo not drawn)	25.3	0.0	37.3*	/	-0.3	/	2.2	3.7	/	/
CCOc1ccc(NC(=O)CN(C)C(=O)c2ccc(C3SCCS3)cc2)cc1OCC	2.2	5.6	21.3*	0.5	-0.8	/	-0.7	1.7	/	/
COc1ccc(-c2noc(-c3cccc(Cl)c3)n2)cc1OC	-86.1	7.9	4.2	0.7	1.7	-6.9	/	/	/	/
Cc1ccc2c(c1)N(CC(=O)Nc1ccccc1F)C(=O)C(C)O2 (stereo not drawn)	5.7	/	/	/	0.7	/	/	/	/	/
